Here are results for 14 molecules from ChEMBL document CHEMBL1138738, “Synthesis, in vitro pharmacology, structure-activity relationships, and pharmacokinetics of 3-alkoxy-2-amino-6-fluorobicyclo[3.1.0]hexane-2,6-dicarboxylic acid derivatives as potent and selective group II metabotropic glutamate receptor antagonists” (J Med Chem, 2004).

In general, Ki refers to a dissociation constant, usually derived from enzyme kinetics or from competition with a known ligand. The Tmax is the time at which the peak concentration occurs. In general, Cmax refers to the peak of the concentration-time curve. Usually half-life stands for the time in which the quantity being followed falls by half. Higher therefore signals slow decline. The IC50 is the concentration that inhibits the measured activity by half. The low end stands for greater potency in that assay, the high end for weaker potency in that assay. For orientation: EC50 means the concentration giving half of the maximal effect. Read a high EC50 as weaker potency.

Data set [1] concerns the target T1, Metabotropic glutamate receptor 2 (Rattus norvegicus, UniProt P31421). The data set can be described thus: Binding affinity towards metabotropic glutamate receptor 2 of rat expressed in CHO cells was determined by using [3H]MGS-0008. In kind it is cell-based.
The nature of data set [2]: Maximum time required to achieve peak plasma concentration in rat brain upon oral dose of 10 mg/kg. It counts as ADME, organism-based. Further details: dose 10 mg/kg, route oral. Put shortly: (§1)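 Rats given a single peroral dose of 10 mg/kg. Plasma and cerebrum were sampled at 1, 3, 6 and 24 h. Concentrations were measured by LC/ESI-MS/MS using an internal standard. Detection limits were 1 ng/mL in plasma and 1.5 ng/g in brain. Tmax, Cmax, terminal half-life (lambda z) and predicted AUCinf were derived from the mean time-course levels.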

Data set [3] is described as follows: Maximum time required to achieve peak plasma concentration upon oral dose of 10 mg/kg to rats. It counts as ADME, organism-based. To be noted: rat. Further details: dose 10 mg/kg, route oral. Put shortly: (§2)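 Fasted rats were dosed orally at 3, 10 or 30 mg/kg. Plasma concentration-time profiles were measured by LC/ESI-MS/MS. Cmax, Tmax, elimination half-life and AUCinf were derived per dose group and reported as mean ± deviation.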

Data set [4] can be described thus: Concentration of compound in plasma of rat after 3h of oral dose 10 mg/kg. In kind it is ADME, organism-based. Set-up: dose 10 mg/kg, route oral. The method in brief:
as §1

Data set [5] is described as follows: Peak plasma concentration in rats upon oral dose of 3 mg/kg. The conditions noted are these: rat. It counts as ADME, organism-based. Set-up: dose 3 mg/kg, route oral. Put shortly: as §2
Data set [6] in a line: Half-life in rat upon oral dose of 3 mg/kg. It counts as ADME, organism-based. Set-up: dose 3 mg/kg, route oral. The conditions noted are these: in vivo. The method in brief:
as §2

Data set [7] is described as follows: Peak plasma concentration in rats upon oral dose of 10 mg/kg. Further details: dose 10 mg/kg, route oral. The conditions noted are these: rat. It counts as ADME, organism-based. Put shortly:
as §2

Data set [8] in a line: Concentration of compound in plasma of rat after 6 hr of oral dose 10 mg/kg. It counts as ADME, organism-based. Set-up: dose 10 mg/kg, route oral. The method in brief: as §1
A short description of data set [9]: Maximum time required to achieve peak plasma concentration upon oral dose of 30 mg/kg to rats. In kind it is ADME, organism-based. Set-up: dose 30 mg/kg, route oral. The conditions noted are these: rat. Put shortly: as §2
The nature of data set [10]: Half-life in rat upon oral dose of 30 mg/kg. In kind it is ADME, organism-based. Further details: dose 30 mg/kg, route oral. The conditions noted are these: in vivo. The method in brief: as §2
For data set [11], the target named is T1, Metabotropic glutamate receptor 2. The data set can be described thus: Concentration required to inhibit metabotropic glutamate receptor 2 activity of rat expressed in CHO cells. It counts as cell-based.
Data set [12] is described as follows: Half-life in rat upon oral dose of 10 mg/kg. It counts as ADME, organism-based. Further details: dose 10 mg/kg, route oral. The conditions noted are these: in vivo. Put shortly: as §2
The nature of data set [13]: Concentration of compound in brain of rat after 3h of oral dose 10 mg/kg. In kind it is ADME, organism-based. Further details: dose 10 mg/kg, route oral. Put shortly:
as §1

A short description of data set [14]: Peak plasma concentration in rats upon oral dose of 30 mg/kg. The conditions noted are these: rat. Set-up: dose 30 mg/kg, route oral. In kind it is ADME, organism-based. Put shortly:
as §2

Data set [15] is described as follows: Maximum time required to achieve peak plasma concentration in rat plasma upon oral dose of 10 mg/kg. Set-up: dose 10 mg/kg, route oral. It counts as ADME, organism-based. The method in brief:
as §1

The nature of data set [16]: Concentration of compound in brain of rat after 6 hr of oral dose 10 mg/kg. Further details: dose 10 mg/kg, route oral. It counts as ADME, organism-based. The method in brief: as §1
Data set [17] is described as follows: Peak plasma concentration in rat plasma upon oral dose of 10 mg/kg. It counts as ADME, organism-based. Set-up: dose 10 mg/kg, route oral. Put shortly:
as §1

A short description of data set [18]: Concentration of compound in brain of rat after 1 hr of oral dose 10 mg/kg. Further details: dose 10 mg/kg, route oral. It counts as ADME, organism-based. The method in brief:
as §1

Data set [19] is described as follows: Half-life in rat brain upon oral dose of 10 mg/kg. In kind it is ADME, organism-based. Set-up: dose 10 mg/kg, route oral. Put shortly:
as §1

For data set [20], the target named is Metabotropic glutamate receptor 3 (Rattus norvegicus, UniProt P31422). The data set can be described thus: Binding affinity towards metabotropic glutamate receptor 3 of rat expressed in CHO cells was determined by using [3H]MGS-0008. In kind it is cell-based.
Chain of Metabotropic glutamate receptor 3 (P31422 whole entry): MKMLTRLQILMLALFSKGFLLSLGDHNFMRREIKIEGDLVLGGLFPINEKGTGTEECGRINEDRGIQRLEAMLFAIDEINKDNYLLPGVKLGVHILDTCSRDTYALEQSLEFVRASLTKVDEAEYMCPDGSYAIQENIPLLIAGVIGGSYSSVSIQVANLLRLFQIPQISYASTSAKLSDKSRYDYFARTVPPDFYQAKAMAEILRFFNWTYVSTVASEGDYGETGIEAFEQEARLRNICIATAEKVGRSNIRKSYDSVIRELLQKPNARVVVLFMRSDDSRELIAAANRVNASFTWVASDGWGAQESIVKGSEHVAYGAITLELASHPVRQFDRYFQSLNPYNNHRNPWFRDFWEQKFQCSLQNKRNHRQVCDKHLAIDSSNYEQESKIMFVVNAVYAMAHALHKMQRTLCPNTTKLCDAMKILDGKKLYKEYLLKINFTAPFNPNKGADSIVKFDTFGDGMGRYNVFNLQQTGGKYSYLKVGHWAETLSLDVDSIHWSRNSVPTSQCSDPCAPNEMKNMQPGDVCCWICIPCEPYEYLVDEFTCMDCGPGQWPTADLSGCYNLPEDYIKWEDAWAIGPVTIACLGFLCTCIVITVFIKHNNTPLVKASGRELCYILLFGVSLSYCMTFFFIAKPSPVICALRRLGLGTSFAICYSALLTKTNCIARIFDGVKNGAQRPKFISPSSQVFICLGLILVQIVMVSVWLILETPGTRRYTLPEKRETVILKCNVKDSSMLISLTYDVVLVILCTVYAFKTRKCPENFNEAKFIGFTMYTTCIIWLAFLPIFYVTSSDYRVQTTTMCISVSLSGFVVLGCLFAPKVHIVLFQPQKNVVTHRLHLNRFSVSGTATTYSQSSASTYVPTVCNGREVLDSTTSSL
The nature of data set [21]: Half-life in rat plasma upon oral dose of 10 mg/kg. In kind it is ADME, organism-based. Further details: dose 10 mg/kg, route oral. The method in brief:
as §1

The nature of data set [22]: Concentration of compound in plasma of rat after 1 hr of oral dose 10 mg/kg. It counts as ADME, organism-based. Further details: dose 10 mg/kg, route oral. The method in brief: as §1
A short description of data set [23]: Concentration of compound in plasma of rat after 24 hr of oral dose 10 mg/kg. Set-up: dose 10 mg/kg, route oral. It counts as ADME, organism-based. The method in brief: as §1
A short description of data set [24]: Maximum time required to achieve peak plasma concentration upon oral dose of 3 mg/kg to rats. Further details: dose 3 mg/kg, route oral. It counts as ADME, organism-based. The conditions noted are these: rat. The method in brief: as §2
A short description of data set [25]: Peak plasma concentration in rat brain upon oral dose of 10 mg/kg. It counts as ADME, organism-based. Set-up: dose 10 mg/kg, route oral. The method in brief: as §1
Data set [26] is described as follows: Concentration of compound in brain of rat after 24 hr of oral dose 10 mg/kg. In kind it is ADME, organism-based. Further details: dose 10 mg/kg, route oral. The method in brief: as §1
The target of data set [27] is T1, Metabotropic glutamate receptor 2. In words: Effective concentration for agonistic activity towards metabotropic glutamate receptor 2 of rat expressed in CHO cells. In kind it is functional, cell-based.

T1 sequence (P31421 whole entry): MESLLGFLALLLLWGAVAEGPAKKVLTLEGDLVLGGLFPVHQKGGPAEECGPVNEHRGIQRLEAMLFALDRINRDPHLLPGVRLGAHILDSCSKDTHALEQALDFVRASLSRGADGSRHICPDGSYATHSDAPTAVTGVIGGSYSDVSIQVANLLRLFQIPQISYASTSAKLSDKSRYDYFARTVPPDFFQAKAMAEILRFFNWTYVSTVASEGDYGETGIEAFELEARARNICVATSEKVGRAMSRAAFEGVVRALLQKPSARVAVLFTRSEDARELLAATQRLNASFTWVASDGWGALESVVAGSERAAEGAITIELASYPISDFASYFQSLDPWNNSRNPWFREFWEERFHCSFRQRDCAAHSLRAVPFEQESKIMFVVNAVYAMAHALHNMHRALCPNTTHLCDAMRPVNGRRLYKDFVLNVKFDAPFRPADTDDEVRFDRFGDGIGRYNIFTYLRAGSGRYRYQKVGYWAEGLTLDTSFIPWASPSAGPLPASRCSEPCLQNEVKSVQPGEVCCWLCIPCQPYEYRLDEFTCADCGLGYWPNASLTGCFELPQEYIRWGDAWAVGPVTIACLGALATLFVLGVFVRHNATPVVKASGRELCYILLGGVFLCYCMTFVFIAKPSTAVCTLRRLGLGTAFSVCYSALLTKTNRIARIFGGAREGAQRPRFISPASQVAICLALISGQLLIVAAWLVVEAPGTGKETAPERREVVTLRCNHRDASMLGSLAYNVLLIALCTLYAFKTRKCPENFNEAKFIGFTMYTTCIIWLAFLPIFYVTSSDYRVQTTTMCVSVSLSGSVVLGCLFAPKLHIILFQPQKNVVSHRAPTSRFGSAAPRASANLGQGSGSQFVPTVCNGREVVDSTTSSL

The molecule `CCC[C@H](O[C@@H]1C[C@@H]2[C@H]([C@]1(N)C(=O)O)[C@@]2(F)C(=O)O)c1ccc(Cl)c(Cl)c1` had an inhibitory constant (Ki) in data set [1] of 3.05 nM.
Turning to `N[C@]1(C(=O)O)[C@H]2[C@@H](C[C@H]1OCc1cccc(C(F)(F)F)c1)[C@]2(F)C(=O)O`, the affinity in [1] corresponds to a Ki of 5.72 nM.
`N[C@]1(C(=O)O)[C@H]2[C@@H](C[C@H]1OCc1ccc(Cl)c(F)c1)[C@]2(F)C(=O)O` yielded a Ki in [1] of 4.02 nM.
Consider `N[C@@]1(C(=O)O)[C@@H](OCc2ccc(Cl)c(Cl)c2)C[C@@H]2[C@H]1[C@@]2(F)C(=O)O`, for which the inhibitory constant (Ki) in data set [1] is 17.1 nM.
Consider `N[C@]1(C(=O)O)[C@H]2[C@@H](C[C@H]1OCc1ccc3ccccc3c1)[C@]2(F)C(=O)O`, for which the Tmax is 6 h in data set [2]; 2.7 h in data set [3]; 2.7 h in [9]; 3 h in data set [15]; 4 h in data set [24]. Moreover, the concentration at 3 h in [4] came to 252 ng/mL; in data set [13], 3.64 ng/mL. Further, the Cmax in data set [5] came out at 65.9 ng/mL; in [7], 374 ng/mL; in [14], 965 ng/mL; in data set [17], 252 ng/mL; in data set [25], 8.72 ng/mL. For the same molecule, the half-life in [6] is 3.66 h; in data set [10], 2.93 h; in data set [12], 2.74 h; in [19], 7.1 h; in data set [21] it was 2.9 h. In addition, the concentration at 6 h is 210 ng/mL in data set [8] and 8.72 ng/mL in [16]. Moreover, it took 22.7 nM to reach half-maximal inhibition in data set [11] (IC50). Also, the concentration at 1 h is 1.42 ng/mL in [18] and 121 ng/mL in [22]. In data set [20], the affinity corresponds to a Ki of 5.43 nM. Moreover, the concentration at 24 h came out at 2.2 ng/mL in data set [23] and 0.25 ng/mL in data set [26].
With `Cc1cccc(CO[C@@H]2C[C@@H]3[C@H]([C@]2(N)C(=O)O)[C@@]3(F)C(=O)O)c1`, the Ki in [1] amounted to 4.53 nM.
As for `N[C@]1(C(=O)O)[C@H]2[C@@H](C[C@H]1OCc1cccc(-c3ccccc3)c1)[C@]2(F)C(=O)O`, the inhibition constant (Ki) in data set [1] turned out to be 9.34 nM. This Ki lies about 2.1-fold higher than the previous one.
As to `N[C@@]1(C(=O)O)[C@H](O)C[C@@H]2[C@H]1[C@@]2(F)C(=O)O`, in data set [27], the EC50 was > 100000 nM. Further, the Ki in data set [1] amounted to 32.9 nM; in data set [20], 67.1 nM.
Take `N[C@]1(C(=O)O)[C@H]2[C@@H](C[C@H]1OC(c1ccccc1)c1ccccc1)[C@]2(F)C(=O)O`: the time of peak concentration (Tmax) in data set [2] came to 6 h; in data set [3], 1.8 h; in data set [9], 1 h; in data set [15], 1 h; in data set [24] it was 0.7 h. Moreover, in data set [27], the concentration giving a half-maximal response (EC50) is > 100000 nM. The same molecule registered a concentration at 3 h in [4] of 37.6 ng/mL. Further, the peak concentration (Cmax) turned out to be 25 ng/mL in data set [5]; 85.1 ng/mL in [7]; 312 ng/mL in [14]; 61.3 ng/mL in data set [17]; 2.04 ng/mL in [25]. Moreover, the half-life in [6] was 1.62 h; in [10] it was 3.63 h; in [12], 2.2 h; in data set [19], 9 h; in [21], 2.8 h. Moreover, the concentration at 6 h in data set [8] came to 23.1 ng/mL; in data set [16], 2.04 ng/mL. The molecule also registered a concentration for half-maximal inhibition (IC50) in data set [11] of 24.4 nM. Further, the Ki came to 2.58 nM in [1] and 3.93 nM in data set [20]. This molecule displayed a concentration at 1 h in data set [22] of 61.3 ng/mL. Further, the concentration at 24 h was determined as 0.2 ng/mL in [23] and 0.51 ng/mL in [26].
`N[C@]1(C(=O)O)[C@H]2[C@@H](C[C@H]1OCc1cccc(C(=O)O)c1)[C@]2(F)C(=O)O`: the inhibition constant Ki in data set [1] amounted to 1.06 nM. This counts as single-digit nanomolar.
The molecule `C[C@H](O[C@@H]1C[C@@H]2[C@H]([C@]1(N)C(=O)O)[C@@]2(F)C(=O)O)c1ccc(Cl)c(Cl)c1` displayed a Ki in [1] of 5.81 nM.
On to `N[C@]1(C(=O)O)[C@H]2[C@@H](C[C@H]1OCc1cc(Cl)ccc1Cl)[C@]2(F)C(=O)O`, for which the affinity in [1] corresponds to a Ki of 11.8 nM.
For the molecule `N[C@]1(C(=O)O)[C@H]2[C@@H](C[C@H]1OCc1cc(Cl)c(Cl)c(Cl)c1)[C@]2(F)C(=O)O`, in data set [1], the Ki was 3.67 nM.
On to `N[C@]1(C(=O)O)[C@H]2[C@@H](C[C@H]1OCc1ccccc1)[C@]2(F)C(=O)O`, for which, in [11], it took 131 nM to reach half-maximal inhibition (IC50). For the same molecule, the inhibition constant (Ki) in data set [1] was found to be 7.14 nM; in data set [20], 15.9 nM.
